Results: ChEMBL document CHEMBL1156546, “Synthesis and positive inotropic activity of N-(4,5-dihydro-[1,2,4]triazolo[4,3-a]quinolin-7-yl)-2-(piperazin-1-yl)acetamide derivatives” (2008)
Activity calls are given as the source filed them. The calls are words filed in the database; no cut-off is given here.

Columns and labels:
Oryctolagus cuniculus [1] = organism: Oryctolagus cuniculus; assay: Inotropic effect on isolated rabbit heart assessed as increase in left atrium stroke volume; type: functional; design: concentration or dose not given beside the values
How it was run: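 Isolated perfused rabbit left atrium, HEPES buffer pH 7.4 (mM: 118 NaCl, 4.7 KCl, 2.5 CaCl2, 1.2 MgCl2, 25 NaHCO3, 10 glucose, 10 HEPES; 0.1% BSA) pumped at 1.25 mL/min. 60 min stabilization, pacing 1.5 Hz. Single dose 3×10^-5 M (DMSO stock diluted in buffer) after control cycle; 12-min cycles, stroke volume read every 2 min. Reported as % stroke volume increase, means ± SE, ANOVA.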

Oryctolagus cuniculus [2] = organism: Oryctolagus cuniculus; assay: Chronotropic effect on isolated rabbit heart assessed as change in heart beats; type: functional
How it was run: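 Heart rate measured in isolated rabbit hearts from the electrocardiogram in a volume conduction model. Samples at 3×10^-5 M, dissolved in DMSO and diluted in HEPES buffer. Rate recorded before (control) and after sample. Means ± SE, repeated measures compared by ANOVA, P < 0.05.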

Cc1nnc2n1-c1ccc(NC(=O)CN3CCN(C(=O)c4ccc([N+](=O)[O-])cc4)CC3)cc1CC2 was tested, and the Activity (Oryctolagus cuniculus [1]; Cardiac atrium) was “inactive”.

For O=C(CN1CCN(C(=O)c2cccc(Cl)c2)CC1)Nc1ccc2c(c1)CCc1nnc(Cc3ccccc3)n1-2, the Activity (Oryctolagus cuniculus [1]) was 2.4%.

With Cc1[nH]c(=O)c(C#N)cc1-c1ccncc1 [MILRINONE] the Activity (Oryctolagus cuniculus [1]) was 4.7%.

In the case of Cc1nnc2n1-c1ccc(NC(=O)CN3CCN(Cc4ccccc4Br)CC3)cc1CC2, the Activity (Oryctolagus cuniculus [1]; Cardiac atrium) is reported as “inactive”.

CC(=O)N1CCN(CC(=O)Nc2ccc3c(c2)CCc2nnc(C)n2-3)CC1 was tested, and the Activity (Oryctolagus cuniculus [1]; Cardiac atrium) was “inactive”.

With O=C(CN1CCN(Cc2ccccc2)CC1)Nc1ccc2c(c1)CCc1nnc(Cc3ccccc3)n1-2 the Activity (Oryctolagus cuniculus [1]) was 13.2% and the Activity (Oryctolagus cuniculus [2]) was 109.3 bpm.

O=C(CN1CCN(Cc2ccc3c(c2)OCO3)CC1)Nc1ccc2c(c1)CCc1nnc(Cc3ccccc3)n1-2 gave an Activity (Oryctolagus cuniculus [1]) of 5.2% and an Activity (Oryctolagus cuniculus [2]) of 89.2 bpm.

Work on COc1ccc(C(=O)N2CCN(CC(=O)Nc3ccc4c(c3)CCc3nnc(C)n3-4)CC2)cc1OC yielded an Activity (Oryctolagus cuniculus [1]) of 5.3% and an Activity (Oryctolagus cuniculus [2]) of 129.2 bpm.

With Cc1ccc(C(=O)N2CCN(CC(=O)Nc3ccc4c(c3)CCc3nnc(Cc5ccccc5)n3-4)CC2)cc1 the Activity (Oryctolagus cuniculus [1]) was 0.7%.

Work on Cc1cccc(C(=O)N2CCN(CC(=O)Nc3ccc4c(c3)CCc3nnc(C)n3-4)CC2)c1 yielded an Activity (Oryctolagus cuniculus [1]) of 8.8%.

Work on Cc1cccc(C(=O)N2CCN(CC(=O)Nc3ccc4c(c3)CCc3nnc(Cc5ccccc5)n3-4)CC2)c1 yielded an Activity (Oryctolagus cuniculus [1]) of 0.5%.

COc1ccc(CN2CCN(CC(=O)Nc3ccc4c(c3)CCc3nnc(C)n3-4)CC2)cc1 was tested, and the Activity (Oryctolagus cuniculus [1]) was 10.1% and the Activity (Oryctolagus cuniculus [2]) was 105.6 bpm.

Cc1nnc2n1-c1ccc(NC(=O)CN3CCN(C(=O)c4ccccc4)CC3)cc1CC2 was tested, and the Activity (Oryctolagus cuniculus [1]; Cardiac atrium) was “inactive”.

With COc1cc(CN2CCN(CC(=O)Nc3ccc4c(c3)CCc3nnc(C)n3-4)CC2)ccc1OCc1ccccc1 the Activity (Oryctolagus cuniculus [1]) was 9% and the Activity (Oryctolagus cuniculus [2]) was 111.5 bpm.

For Cc1nnc2n1-c1ccc(NC(=O)CN3CCN(C(=O)c4cccc(Cl)c4)CC3)cc1CC2, the Activity (Oryctolagus cuniculus [1]; Cardiac atrium) was “inactive”.

With Cc1nnc2n1-c1ccc(NC(=O)CN3CCN(Cc4ccccc4)CC3)cc1CC2 the Activity (Oryctolagus cuniculus [1]; Cardiac atrium) was “inactive”.

With Cc1nnc2n1-c1ccc(NC(=O)CN3CCN(C(=O)c4cccc([N+](=O)[O-])c4)CC3)cc1CC2 the Activity (Oryctolagus cuniculus [1]; Cardiac atrium) was “inactive”.

In the case of O=C(CN1CCN(C(=O)c2ccccc2)CC1)Nc1ccc2c(c1)CCc1nnc(Cc3ccccc3)n1-2, the Activity (Oryctolagus cuniculus [1]; Cardiac atrium) is reported as “inactive”.

In the case of Cc1ccc(C(=O)N2CCN(CC(=O)Nc3ccc4c(c3)CCc3nnc(C)n3-4)CC2)cc1, the Activity (Oryctolagus cuniculus [1]) is reported as 1.3%.

For Cc1nnc2n1-c1ccc(NC(=O)CN3CCN(Cc4ccc5c(c4)OCO5)CC3)cc1CC2, the Activity (Oryctolagus cuniculus [1]) was 5.1% and the Activity (Oryctolagus cuniculus [2]) was 136.9 bpm.
